CHRM4 PAM = CHRM4 positive allosteric modulation | CHO-K1 hM4/Gqi5, Fluo-8 calcium fluorescence, ACh EC20; 0% = ACh EC20, 100% = maximal ACh | hit rate 0.4% among 360,000 | activation, % at 3 µM | AID 624126;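 active means activation above its plate's cutoff, the mean activation of sample wells plus 3 SD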
M4 ag = agonists of human muscarinic M4 receptor (CHRM4); AID 624127; activation, % at 3 µM; hit rate 0.14% among 360,000; P08173; CHO-K1 hM4/Gqi5, Fluo-8 calcium fluorescence; vehicle 0%, full acetylcholine response 100%;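 active means activation above the run mean over all test wells plus 3 SD, cut at about 32% in these data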;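 further: peak over basal fluorescence ratio per well then scaled between controls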
M5 PAM = CHRM5 positive allosteric modulation; P08912; activation, % at 3 µM; AID 624038; hit rate 0.3% among 360,000; CHO-K1 hM5, Fluo-8 calcium, ACh EC20 PAM; 0% = ACh EC20, 100% = ACh EC100;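 active means activation above the run cutoff, the mean activation of all test compounds plus 3 SD, cut at about 18% in these data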
Target sequence (P08912 whole entry, looked up): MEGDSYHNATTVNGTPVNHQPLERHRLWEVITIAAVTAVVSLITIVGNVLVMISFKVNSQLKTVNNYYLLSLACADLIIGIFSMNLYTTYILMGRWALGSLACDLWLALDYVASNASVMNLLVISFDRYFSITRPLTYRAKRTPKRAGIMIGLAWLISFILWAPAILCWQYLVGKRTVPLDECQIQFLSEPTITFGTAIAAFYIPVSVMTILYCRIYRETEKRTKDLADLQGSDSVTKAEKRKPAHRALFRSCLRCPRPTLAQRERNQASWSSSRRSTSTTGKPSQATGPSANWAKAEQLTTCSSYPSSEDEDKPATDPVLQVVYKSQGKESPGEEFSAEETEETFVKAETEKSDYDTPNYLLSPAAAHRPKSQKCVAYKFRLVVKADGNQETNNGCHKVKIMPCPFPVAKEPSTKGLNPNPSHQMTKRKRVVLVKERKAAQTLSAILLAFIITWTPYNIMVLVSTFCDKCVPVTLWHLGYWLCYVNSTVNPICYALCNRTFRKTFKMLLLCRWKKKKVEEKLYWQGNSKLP
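System: CHO-K1 hM5 cells. Reagent: acetylcholine, EC20 level. Compound dosing: single dose, 3 µM nominal final test concentration. Timing: Post-acetylcholine fluorescence recording 140 s. Detection: Fluo-8 calcium fluorescence. Read-out: % activation, ACh-normalized. Benchmarks: ACh EC20 and EC100 wells. Repeats: singlicate, one well per test compound.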
CHRM4 antagonist = CHRM4 antagonism in calcium assay. CHO-hM4 cells, ACh EC80, Fluo-8 calcium fluorescence. inhibition, % at 3 µM. hit rate 0.73% among 360,000. AID 624125;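 active means inhibition above its plate's cutoff, the mean inhibition of sample wells plus 3 SD, cut at about 27% in these data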
M5 antag = CHRM5 antagonism in calcium assay | P08912 | CHO-hM5 cells, Fluo-8 calcium fluorescence, ACh EC80 | inhibition, % at 3 µM | hit rate 0.59% among 360,000 | AID 624040;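 active means inhibition above a per-plate cutoff, the mean of that plate's test compounds plus 3 SD, cut at about 27% in these data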
CHRM5 agonist = CHRM5 agonism in calcium assay; P08912; hit rate 0.19% among 360,000; CHO-K1 hM5 cells, Fluo-8 calcium fluorescence; 0% DMSO wells, 100% maximal acetylcholine response; activation, % at 3 µM; AID 624037;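 active means activation above the run's mean over test compounds plus 3 SD, cut at about 23% in these data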;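 further: signal is peak over basal fluorescence ratio across the kinetic read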
Large screens that a line does not name were inactive; ! = not active in a repeat. Compounds with a hit are over-represented: about 1.8% of the library has one in this group of screens.

Cc1nnc(N(CCC#N)CCC#N)s1	none
CC(=O)N/N=C\c1ccccc1OC/C=C/c1ccccc1	none
COC(=O)Cc1cccc2c(=O)c3ccccc3oc12	none
COC(=O)c1cccc(NC(=O)Nc2ccc(Cl)c(Cl)c2)c1	M5 antag 32.2
Fc1ccccc1/C=N/Nc1nc2ccccc2o1	none
CN1C(=O)/C(=C/c2coc3ccc(O)cc3c2=O)SC1=S	none
CCCC(CCC(=O)NC1CCCCC1)C(=O)O (configuration not stated)	none
Nc1c(C(=O)Nc2nccs2)sc2nc(-c3cccs3)cc(C(F)(F)F)c12	M5 antag 34
CN(C)CC1CC/C(=C\c2ccc(O)cc2)C1=O (configuration not stated)	CHRM4 antagonist 39
CC1CCCCN1CC(=O)Nc1ccc(Oc2ccccc2)cc1 (configuration not stated)	CHRM4 antagonist 57.4
Cc1nc(CN2CCN(Cc3nc(C(c4ccccc4)c4ccccc4)no3)CC2)cs1	M5 antag 33.5
Cc1cc(-c2ccc(Cl)cc2)n2nc(N)nc2n1	CHRM4 PAM 28.1
COC(=O)c1c(-c2ccccc2)csc1N	none
CCN(CC)CCOC(=O)c1cc(Cl)c(N)cc1OC	none
CC(=O)COc1cccc2ccc(/C=C/c3ccc(Br)s3)nc12	M5 PAM 22.7
NC(=O)c1nsc(C(=O)N(c2cccc(F)c2)C(C(=O)NC2CCCC2)c2ccc(O)cc2)c1N (configuration not stated)	none
COC(=O)Cc1ccc(OC2(C)CCN(Cc3ccccc3OC(F)F)C2)cc1 (configuration not stated)	CHRM4 antagonist 55
CCCSc1nc(C)c(CC(=O)O)c(=O)[nH]1	CHRM4 PAM 28
O=C(c1cccc(Br)c1)N1CCN(c2ccc(N3CCOCC3)nn2)CC1	none
CC(C)(C)NC(=O)NC(=O)CN1CCN(C(c2ccccc2)c2ccccc2)CC1	none
CC1CCCC(C)N1CCCNC(=O)CN1C(=O)c2cccnc2Oc2ccc(Cl)cc21 (configuration not stated)	none
CCN1C(=O)N/C(=C/c2cc(C)n(Cc3ccccc3)c2C)C1=O	none
CCOC(=O)c1c(C)[nH]c(N=Nc2ccccc2C)c1C	none
Cc1cn([C@H]2C[C@H](O)[C@@H](CNCc3cnc(N4CCOCC4)nc3)O2)c(=O)[nH]c1=O	none
COc1ccc(-n2c(-c3ccc(Br)cc3)c[n+]3c2CCc2ccccc2-3)cc1	none
C(=N\Nc1nc(-c2ccccc2)cs1)/c1ccncc1	none
CCc1nnc(NC(=O)c2ccc(S(=O)(=O)N(C)Cc3ccccc3)cc2)o1	CHRM4 PAM 16.5
Cc1cc(SCC(=O)N(C)CC(=O)Nc2ccc(F)cc2)nc2ccccc12	CHRM4 PAM 21
COc1cccc(CN(C)C(=O)c2cccc(S(=O)(=O)NCc3ccccc3)c2)c1OC	none
NC(=O)c1ccc(CN2CCc3ccccc3C2)cc1	none
NC(=S)NNC(=O)C12CC3CC(CC(C3)C1)C2	M4 ag 42
COc1ccc(N(C(C)=O)c2nc(C)cc(C)c2C#N)c(OC)c1	none
COc1ccc(OC)c2[nH]c(=O)c(CCNC(=O)c3ccc(S(=O)(=O)N(C)C)cc3)cc12	CHRM4 PAM 27.8
O=Cc1c(Nc2cccc(C(F)(F)F)c2)nc2ccccn2c1=O	CHRM4 PAM 16.3
CCOc1ccc(NCc2cccn2-c2nnc(N3CCC(C(=O)NCCCN4CCCCC4CC)CC3)s2)cc1 (configuration not stated)	none
CN(C)c1ccc(/C=C/C(=O)c2cccc(Br)c2)cc1	M4 ag 349, CHRM4 antagonist 63, M5 antag 57, CHRM5 agonist 78
CCN1CCN(C2=CC3=CC(=C(C#N)C#N)CCC3CC2)CC1 (configuration not stated)	M4 ag 270.4, CHRM4 antagonist 58.1, M5 antag 59.4, CHRM5 agonist 222.5
CCc1ccccc1NC(=S)N(Cc1cccc(C)c1)c1cccnc1	none
CN(C)CCOc1ccc(-c2c(-c3ccsc3)sc3ccccc23)cc1	none
CC1=C/C(=C\C=C(C#N)C#N)N(C)c2ccccc21	CHRM5 agonist 43
C#CCOc1c(/C=C\c2nc(O)c([N+](=O)[O-])c(=O)[nH]2)cc(Br)cc1OC	none
Cc1ccc([N+](=O)[O-])cc1S(=O)(=O)NCCc1c(C)[nH]c2c(C)cccc12	CHRM4 antagonist 28
CC(C)c1ccc2c(c1)C(N1CCN(C)CC1)Cc1cccnc1S2 (configuration not stated)	none
COC(=O)c1ccc(CN2CCN(C3CCCC3)C(CCO)C2)cc1 (configuration not stated)	CHRM4 antagonist 77
COc1cccc(-c2cnc(C(O)c3ccc(C(C)(C)C)cc3)[nH]2)c1 (configuration not stated)	none
CC(=O)N1CCN(Cc2nc(C(c3ccccc3)c3ccccc3)no2)CC1	none
COc1ccc(S(=O)(=O)N2CCCC(C(=O)NCCc3ccccc3)C2)cc1 (configuration not stated)	none
CC1=NN(C(=S)Nc2ccccc2)C(C)(C)C1	M5 PAM 18.8
O=C1c2ccccc2C(=O)N1CCC1=CCCCC1	M5 PAM 19
COc1ccc(CNCCc2ccc(Cl)cc2)cc1OCc1ccccc1	none
O=C(CSc1nnnn1-c1cccc(F)c1)NC1CC1	M5 PAM 19
CSc1ccccc1NC(=O)CSCc1ccc(C)cc1	none
CCOC(=O)CSc1nnc(NC(=O)CCc2ccccc2)s1	CHRM4 PAM 21.3
CCn1nc(C)c([N+](=O)[O-])c1C(=O)NNC(=O)c1ccc(Cl)cc1	M5 PAM 20
COCCCNC(=O)/C(C#N)=C/c1c(N2CCN(c3ccc(OC)cc3)CC2)nc2c(C)cccn2c1=O	M5 antag 31
c1cncc(-c2cn(C[C@H]3CC[C@H](Cn4cc(-c5cccnc5)nn4)O3)nn2)c1	none
COc1cc(C(=O)Nc2scc(-c3ccccc3)c2C(=O)O)cc(OC)c1OC	none
CC(=O)c1ccc(OCc2cc(C(=O)NCCn3nc(C)cc3C)no2)cc1	none
